Source: PubChem (The Scripps Research Institute Molecular Screening Center)
Rows were chosen to be rich in hits. Some 4.6% of all compounds tested hit in one or more screens of this group.
TAAR1 agonist = agonists of human TAAR1. Q96RJ0. hit rate 0.99% among 360,000. CHO RD-HGA16 TAAR1, Fluo-8 calcium fluorescence; vehicle wells 0%, saturating PEA agonist 100%. activation, % at 3 µM;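 active = activation above the mean activation of all test compounds in the run plus 3 SD, cut at about 38% in these data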
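Assay system: CHO-derived RD-HGA16 cells with stable Gα16 and human TAAR1; timing: 17-24 h seeding, 75 min 37 °C dye, 30 min RT; read-out: % activation from peak over basal fluorescence ratio, DMSO-to-PEA scaled; measured by: kinetic Fluo-8 calcium fluorescence; benchmarks: low control DMSO, high control PEA (EC100); doses: 3 µM single concentration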
OX1R antag-1 = antagonists of human orexin 1 receptor; O43613; CHO/OX1R cells, Fluo-8 calcium fluorescence, orexin A; inhibition, % at 5 µM; hit rate 0.43% among 330,000; AID 434989;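 active = inhibition above its plate's threshold, mean inhibition of all tested compounds on the plate plus 3 SD, cut at about 37% in these data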
Target sequence (O43613 whole entry, looked up): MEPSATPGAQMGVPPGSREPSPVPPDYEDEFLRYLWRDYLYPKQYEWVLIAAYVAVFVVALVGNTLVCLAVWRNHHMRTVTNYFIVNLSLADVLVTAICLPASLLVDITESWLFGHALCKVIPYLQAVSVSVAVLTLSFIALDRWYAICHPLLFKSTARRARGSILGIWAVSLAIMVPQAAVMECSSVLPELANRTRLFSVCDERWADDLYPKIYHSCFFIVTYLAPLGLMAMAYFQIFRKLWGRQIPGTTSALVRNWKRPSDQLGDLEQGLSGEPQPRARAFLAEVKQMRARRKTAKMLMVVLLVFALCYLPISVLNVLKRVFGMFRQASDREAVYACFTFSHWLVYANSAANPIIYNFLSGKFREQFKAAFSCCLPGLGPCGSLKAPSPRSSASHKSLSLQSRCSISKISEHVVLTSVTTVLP
OX1R antag-2 = blocks the human orexin 1 receptor; O43613; OX1R-expressing cells, FRET antagonist read-out; inhibition, % at 6.6 µM; hit rate 1.8% among 330,000; in the data active = inhibition mostly above about 38%, no sharp cut-off; inactive = mostly below about 40%
CHO parental Ca = signal in parental CHO cells, OX1R antagonist counter-screen | parental CHO-K1, ATP-induced calcium, Fluo-8 fluorescence | AID 463079 | inhibition, % at 5.6 µM | hit rate 0.63% among 330,000;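 active = inhibition above that plate's mean sample inhibition plus 3 SD, cut at about 26% in these data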
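Material – parental CHO cells · Reagent – ATP stimulus · Compound – single nominal dose of 5.6 µM per compound · Detection – Fluo-8 fluorescence · Read-out basis – percent inhibition of calcium signal · Controls – ATP-challenged DMSO wells low, unchallenged DMSO wells high · Repeats – no replicates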
GPR7 antagonist = human neuropeptides B/W receptor 1 antagonism | P48145 | GPR7-expressing cells, fluorescence antagonist assay | inhibition, % at 4.4 µM | hit rate 1.1% among 290,000; in the data active = inhibition above about 16%, passing the limit was not always enough;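 also: cells stimulated with the agonist NPW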
Target sequence (P48145 whole entry, looked up): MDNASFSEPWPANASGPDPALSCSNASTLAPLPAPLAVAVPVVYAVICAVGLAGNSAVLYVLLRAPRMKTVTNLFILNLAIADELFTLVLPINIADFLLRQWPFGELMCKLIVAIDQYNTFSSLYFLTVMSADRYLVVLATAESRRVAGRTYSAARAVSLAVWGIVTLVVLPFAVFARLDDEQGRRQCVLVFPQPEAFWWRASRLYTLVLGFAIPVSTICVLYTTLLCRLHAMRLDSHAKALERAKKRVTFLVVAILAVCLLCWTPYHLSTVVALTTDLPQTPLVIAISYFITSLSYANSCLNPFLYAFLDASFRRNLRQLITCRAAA
TAAR1 antagonist = antagonists of human TAAR1 | Q96RJ0 | CHO RD-HGA16 TAAR1, Fluo-8 calcium fluorescence, antagonist | inhibition, % at 3 µM | hit rate 1.5% among 360,000;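 active = inhibition above a per-plate cutoff, the mean inhibition of test compounds on that plate plus 3 SD, cut at about 49% in these data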
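Test system – hTAAR1-expressing CHO RD-HGA16 cells, Gα16-coupled · Reagent – β-PEA at EC80 concentration, post-compound challenge · Compound dosing – 3 µM, single point · Timing – 140 s kinetic read after compound, 140 s after agonist · Detection – Fluo-8 intracellular calcium dye fluorescence, real-time kinetic reads · Control set – DMSO and EC80 PEA controls · Repeats – n of 1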
TAAR1 ag conf = human TAAR1 agonism, confirmed. shares compounds with TAAR1 agonist. CHO RD-HGA16 TAAR1, Fluo-8 calcium fluorescence; scaled: DMSO 0%, maximal phenethylamine 100%. activation, % at 3 µM. hit rate 82% among 2,400;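 active = activation above a cutoff set at the run's mean compound activation plus 3 SD, cut at about 39% in these data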
Ga16 nonsel ag = nonselective agonist in parental cells, TAAR1 agonist counter-screen. AID 651787. activation, % at 3 µM. hit rate 50% among 2,400. shares compounds with TAAR1 agonist. CHO-Ga16 parental, Fluo-8 calcium fluorescence; normalized to maximal ATP response, DMSO zero;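 active = activation above the run cutoff, the mean activation over all tested wells plus 3 SD, cut at about 12% in these data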
TAAR1 desensitize = human TAAR1 agonist that also desensitizes the receptor. shares compounds with TAAR1 agonist. AID 651951. hit rate 46% among 2,400. inhibition, % at 3 µM. CHO RD-HGA16 hTAAR1, Fluo-8 calcium, beta-PEA response inhibition;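 active = inhibition above the run cutoff, the mean inhibition of all test compounds plus 3 SD, cut at about 49% in these data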;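 also: beta-PEA stimulus applied at its EC80; loss of beta-PEA calcium signal after compound pretreatment read as receptor desensitization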
Ga16 antag count = counter-screen for TAAR1 agonists: nonselective Ga16 antagonists. CHO-Ga16 ATP-induced calcium, Fluo-8 fluorescence. inhibition, % at 3 µM. hit rate 39% among 2,400. shares compounds with TAAR1 agonist;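 active = inhibition above the plate's mean compound inhibition plus 3 SD, computed per plate, cut at about 22% in these data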
Large screens that a line does not name were inactive (follow-up assays come after a bar, where shown).

COc1ccccc1CCN1C(=S)NC(C)(C)CC1(C)O (configuration not stated)	TAAR1 agonist 51.4 | TAAR1 ag conf 74.2 | Ga16 nonsel ag inactive | TAAR1 desensitize inactive | Ga16 antag count inactive
COc1ccc(-c2nc(CSCC(=O)N3CCc4ccccc4C3)c(C)o2)cc1OC	TAAR1 agonist 68.4 | TAAR1 ag conf 93.6 | Ga16 nonsel ag inactive | TAAR1 desensitize 59.6 | Ga16 antag count inactive
CCCCOCCCNC(=O)C[C@H]1C[C@@]2(C(=O)OC)C(=C[C@H](C3CCCC3)O[C@@H]2C)N(Cc2ccccc2)C1=O	none (no result: OX1R antag-1, OX1R antag-2, CHO parental Ca, GPR7 antagonist)
O=C(NCCc1ccccc1)c1ccc(-c2ccccc2Cl)o1	TAAR1 agonist 51 | TAAR1 ag conf inactive | Ga16 nonsel ag 19 | TAAR1 desensitize 81 | Ga16 antag count inactive
O=C(COC(=O)CN1C(=O)c2ccccc2C1=O)Nc1ccccc1	TAAR1 agonist 48 (no result: GPR7 antagonist) | TAAR1 ag conf 57 | Ga16 nonsel ag inactive | TAAR1 desensitize inactive | Ga16 antag count inactive
O=C(CNc1cccc(Br)c1)Nc1ccc(S(=O)(=O)N2CCCCC2)cc1	none (no result: OX1R antag-1, OX1R antag-2, CHO parental Ca, GPR7 antagonist)
COc1cccc(C(=O)NCC2CCCN2S(=O)(=O)c2cccs2)c1 (configuration not stated)	none (no result: GPR7 antagonist)
O=C(C1CC1)N1CCc2cc(S(=O)(=O)NCc3ccccc3)ccc21	TAAR1 agonist 68 | TAAR1 ag conf inactive | Ga16 nonsel ag inactive | TAAR1 desensitize inactive | Ga16 antag count inactive
CCn1cc(C(=O)NCC2CCCO2)c2cc(OC)c(OC)cc2c1=O (configuration not stated)	none
O=C(O)Cc1ccc(NC(=O)COc2ccc3ccccc3c2)cc1	none
CN(C)C1=NC[C@H](Cc2ccccc2)N1CCCC1CCCC1	TAAR1 agonist 45.0 (no result: GPR7 antagonist) | TAAR1 ag conf inactive | Ga16 nonsel ag inactive | TAAR1 desensitize inactive | Ga16 antag count inactive
CCOC(=O)C1=NN(C(=O)c2ccc(C)cc2)C(O)(c2ccc(Cl)cc2)C1 (configuration not stated)	TAAR1 agonist 116, TAAR1 antagonist 73 | TAAR1 ag conf 69 | Ga16 nonsel ag 79 | TAAR1 desensitize inactive | Ga16 antag count 42
OC(COC(c1ccc(Cl)cc1)c1ccc(Cl)cc1)CN1CCc2ccccc2C1 (configuration not stated)	TAAR1 agonist 81.7 | TAAR1 ag conf 80.9 | Ga16 nonsel ag inactive | TAAR1 desensitize 49.3 | Ga16 antag count inactive
C/C(=N\NC(=O)c1nnn(-c2nonc2N)c1-c1ccc2c(c1)OCO2)c1cccs1	TAAR1 agonist 144, TAAR1 antagonist 96 | TAAR1 ag conf 127 | Ga16 nonsel ag 101 | TAAR1 desensitize 91 | Ga16 antag count 61
CC(=NCCc1ccccc1)C1=C(O)CCC1=O	TAAR1 agonist 105.3, TAAR1 antagonist 74.4 | TAAR1 ag conf 98.3 | Ga16 nonsel ag inactive | TAAR1 desensitize 73.4 | Ga16 antag count inactive
COC(=O)[C@]12C[C@H](CC(=O)N3CCOCC3)C(=O)N(Cc3ccc4c(c3)OCO4)C1=C[C@H](COCc1ccccc1)O[C@@H]2C	none (no result: OX1R antag-1, OX1R antag-2, CHO parental Ca, GPR7 antagonist)
CCOC(=O)Cc1csc(SCC(=O)Nc2cccc(Cl)c2)n1	none
CCCCNc1ccc2c3c(cccc13)C(=O)N(CCCC)C2=O	TAAR1 agonist 498, GPR7 antagonist 37, TAAR1 antagonist 108 (no result: OX1R antag-1, OX1R antag-2, CHO parental Ca) | TAAR1 ag conf 182 | Ga16 nonsel ag 288 | TAAR1 desensitize 90 | Ga16 antag count 95
Nc1nonc1-n1nnc(C(=O)N/N=C/c2ccc(Br)cc2)c1-c1ccc2c(c1)OCO2	TAAR1 agonist 154, TAAR1 antagonist 93 | TAAR1 ag conf 150 | Ga16 nonsel ag 112 | TAAR1 desensitize 97 | Ga16 antag count 81
CC(C)(C)CC(C)(C)N=C1NS(=O)(=O)c2cc([N+](=O)[O-])ccc21	none
O=C(CCn1c(=S)oc2ccccc21)N1CCCCC1	none
Cc1ccc(-n2cc(CNCCc3cscn3)c(-c3ccc(F)cc3)n2)cc1	TAAR1 agonist 45.6 | TAAR1 ag conf 56.8 | Ga16 nonsel ag inactive | TAAR1 desensitize inactive | Ga16 antag count inactive
CCc1nc2ccc(C(=O)N3CCN(S(=O)(=O)CC)CC3)cn2c1N(C)C(=O)c1cccc(OC)c1	none (no result: OX1R antag-1, OX1R antag-2, CHO parental Ca, GPR7 antagonist)
NC(=O)c1cc(-c2csc(NCCc3ccccc3)n2)ccc1O	TAAR1 agonist 49 | TAAR1 ag conf 46 | Ga16 nonsel ag inactive | TAAR1 desensitize inactive | Ga16 antag count inactive
C=CCC[C@H](Cc1ccc(F)cc1)C(=O)OC[C@H](Cc1c[nH]c2ccccc12)NC(=O)[C@@H](CC=C)CC(=O)NCCO	TAAR1 agonist 64.6, TAAR1 antagonist 74.5 (no result: GPR7 antagonist) | TAAR1 ag conf inactive | Ga16 nonsel ag 25.0 | TAAR1 desensitize 68.8 | Ga16 antag count 52.8
Cc1ccc(Cc2nnc(SCC(=O)Nc3ccccc3Cl)[nH]c2=O)cc1	none (no result: GPR7 antagonist)
O=C(CS(=O)c1ccccc1[N+](=O)[O-])Oc1ccc(Br)cc1 (configuration not stated)	none
COc1ccc(NC(=O)N2CCc3ccccc3C2)c(OC)c1	TAAR1 agonist 44.0 | TAAR1 ag conf 47.7 | Ga16 nonsel ag inactive | TAAR1 desensitize inactive | Ga16 antag count inactive
O=c1cc(CN2CCC(Cc3ccccc3)CC2)nc2sccn12	none
C[C@H](NC(=O)[C@@H]1CSC2c3ccccc3C(=O)N21)C(=O)NCCc1ccccc1 (some centres not stated)	TAAR1 agonist 68.4 | TAAR1 ag conf 81.2 | Ga16 nonsel ag inactive | TAAR1 desensitize inactive | Ga16 antag count inactive
CCn1c2ccccc2c2cc(/C=N/NC(=O)c3ccc(O)cc3)ccc21	TAAR1 agonist 47, OX1R antag-2 76 | TAAR1 ag conf 47 | Ga16 nonsel ag inactive | TAAR1 desensitize inactive | Ga16 antag count inactive
Cc1ccc2[nH]c(O)c(N=NC(N)=S)c2c1	none
CCOc1ccc(NC(=O)CN(C)C(=O)c2cc(C)nc3ccccc23)cc1OCC	none (no result: GPR7 antagonist)
